# Compound activity: PubChem BioAssay, Johns Hopkins Ion Channel Center
# Hits are enriched below; roughly 3.7% of the tested compounds scored in any of these assays.
# KCNK3 block: human KCNK3 channel inhibition, primary screen. CHO-KCNK3 thallium flux, FluxOR fluorescence; hits give low values. B-score at 10 µM. 0.84% of 340,000 active. O14649;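 active means B-score under library mean minus 4 SD, starting fluorescence ratio at most library mean plus 5 SD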;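 further: more negative B-score means stronger inhibition of thallium flux through KCNK3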
# Kir21 block: blocks the mouse Kir2.1 inward-rectifier potassium channel | B-score at 10 µM | AID 1672 | P35561 | 0.85% of 310,000 active | HEK293-Kir2.1, FluxOR thallium flux fluorescence; hits give low values;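 active means fluorescence ratio B-score at or below minus 3 SD of library scores, with starting-brightness B-score within 2 SD, cut at about -4.2 in these data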;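 further: channel flux triggered by added potassium and thallium sulfate stimulus; B-score of peak minus minimum fluorescence over baseline after thallium stimulus; more negative B-score means stronger Kir2.1 block with less thallium influx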
# KCNQ1 pot: human KCNQ1 channel potentiation or activation | B-score at 10 µM | 0.35% of 310,000 active | AID 2648 | CHO-K1 KCNQ1, thallium flux FluxOR fluorescence; hits give high values | P51787;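 active means fluorescence ratio B-score, a plate-corrected score, at least three library SD, with initial intensity B-score within 5 SD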
#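 assay system = KCNQ1-transfected CHO-K1 cells | medium = assay buffer with matched DMSO | probe or stimulus = depolarizing K+/Tl+ stimulus, K2SO4 and Tl2SO4 each 12.5 mM in 5x stock | dosing = single dose | incubation = dye 90 min, compound 20 min, room temperature | detection = kinetic FluxOR fluorescence, 10 s baseline plus 110 s post-stimulus | evaluation = ratio B score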
# KCNK9 block: human KCNK9 channel inhibition. Q9NPC2. HEK293 KCNK9, FluxOR thallium flux fluorescence; hits give low values. B-score at 10 µM. 1.2% of 310,000 active. AID 488922;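 active means ratio B-score over 3 SD below the library mean, with starting fluorescence within 5 SD of its mean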;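 further: negative B-score means less thallium flux so channel inhibition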
# KCNQ1 inh: inhibitors of human KCNQ1 potassium channel. CHO-K1 KCNQ1, FluxOR thallium flux fluorescence; hits give high values. B-score at 10 µM. 1.3% of 310,000 active. AID 2642;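 active means compounds whose thallium flux B-score, printed positive for inhibition, exceeds three library SD while starting fluorescence stays within three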;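 further: channel opened by potassium depolarization with thallium stimulus after 20 min compound exposure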
# hERG protect: hERG (human) protection from proarrhythmic block; Q12809; CHO-hERG, FluxOR thallium flux, dofetilide IC70 present; activation (rescue from dofetilide block), less the hit threshold, % at 10 µM; 0.51% of 310,000 active;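 active means activation above the mean of controls blocked by dofetilide plus 5 SD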;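 further: thallium influx through hERG after potassium depolarization seen as dye fluorescence rise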
# * hit, by the source's call; i = inactive; . = not tested or not shown.
SMILES,KCNK3 block,Kir21 block,KCNQ1 pot,KCNK9 block,KCNQ1 inh,hERG protect
CCc1ccc(CN(C)C(=O)c2cc(=O)c3ccccc3o2)cc1,i,0.31,i,i,i,-14
C[C@]12c3[nH]c4cc(-c5ccco5)ccc4c3CCN1C(=O)[C@@H](CC(=O)NCc1ccco1)C[C@@H]2C(=O)N1CCOCC1,i,.,.,.,.,.
CCOc1ccc(NC(=O)CSc2nnnn2C2CC2)cc1S(=O)(=O)N1CCCC1,i,.,.,.,.,.
CCOC(=O)C1=C(c2ccccc2)OC(N)=C(C#N)C1c1ccc(Cl)s1 (centres undefined),i,1.5,i,-6.6*,i,-6
CN1/C(=C/C(=O)c2nc(S(C)(=O)=O)ncc2Cl)C(C)(C)c2ccccc21,i,-2,i,i,6*,-17
Cc1ccccc1NC(=S)N1CCCN(Cc2ccc(F)cc2)C1,i,-4.5*,i,i,i,-10
NC(N)=N/N=C/c1ccc(OCc2ccccc2)c(OCc2ccccc2)c1,i,0,i,i,6*,-18
CCOc1ccc(OCCCC(=O)N2CCN(S(=O)(=O)c3ccc(Cl)cc3)CC2)cc1,i,-0.31,i,i,i,-12
CS/C(=N/S(=O)(=O)c1ccc(C)cc1)c1ccccc1,i,-10*,i,i,i,-7
COc1cccc(OC)c1C(=O)Nc1ccc(S(=O)(=O)Nc2ncccn2)cc1,i,0.29,i,i,i,-8
COc1ccc(NS(=O)(=O)c2ccc(F)c(F)c2F)cc1S(=O)(=O)N1CCOCC1,i,.,.,.,.,.
O=Cc1ccc(OCc2nnsc2Cl)cc1,i,-0.23,i,i,i,-7
CNCC[C@H](Oc1cccc2ccccc12)c1cccs1,i,-9.1*,i,i,i,-9
CCCCN1CC(C)(C)Oc2cccc(F)c2S1(=O)=O,i,.,.,.,.,.
Cc1ccc(NC(=O)N2CCCCCC2)cc1C,i,-0.81,i,i,i,-9
CCN1C=C(Cc2cccs2)C2=C(C1)C(c1cccs1)C(C#N)=C(N)O2 (centres undefined),-9*,-0.02,i,-7.4*,i,-24
COc1ccc(C2CC(=O)Oc3c(C(CCN4CCCC(C)C4)c4ccc(N(C)C)cc4)c(OC)cc(OC)c32)cc1 (centres undefined),i,0.53,i,i,7*,-10
CC#CC[N+](C)(C)CCCCCCCCCCCC,i,-5*,i,i,6*,-23
Cc1cc(N2CCN(C)CC2)nc(N2CCOCC2)n1,i,-0.5,i,i,i,8.0*
COc1ccc(-n2c(NC(=O)c3ccc(Br)o3)c(C#N)c3nc4ccccc4nc32)cc1,.,0.85,i,i,7*,-14
Fc1ccc(Nc2c3c(nc4ccccc24)CCC3)cc1,i,-5.1*,i,i,i,-17
C#CCNC(=O)C1=C[C@@H](c2ccc3c(c2)OCO3)C[C@@H](OCc2ccc(CO)cc2)O1,i,-3.9,i,i,i,-10
C=CCOc1ccccc1CN(C(=O)CCl)c1ccc2c(c1)OCO2,i,-4.2*,i,i,i,-6
COC(=O)COc1cc(OCC(=O)OC)c2c(C)c(Cl)c(=O)oc2c1,i,0.69,i,i,i,-5
COc1ccc(-c2nn(-c3ccccc3)cc2C(=O)OCC(=O)c2ccc(C)c([N+](=O)[O-])c2)cc1,i,0.09,i,i,8*,-15
SMILES,KCNK3 block,Kir21 block,KCNQ1 pot,KCNK9 block,KCNQ1 inh,hERG protect
COc1ccccc1C(=O)NNC(=S)NC(=O)c1sc2ccccc2c1Cl,i,1.1,25*,i,i,25*
CCn1c(=O)c(C(=O)NNC(=O)c2ccccc2)c(O)c2ccccc21,i,0.48,i,i,i,-6
COc1ccc(CN(C)CC(O)COc2ccc(-c3ccccc3)cc2)cc1OC (centres undefined),i,-0.48,i,i,i,-18
COc1ccc(/C=C2/SC(c3ccc(C)cc3)=NC2=O)cc1OC,i,-1.1,i,i,i,-6
COc1cscc1C(N)=O,i,-0.13,i,i,i,-2
COc1ccc(C=NNC(=O)c2ccccc2OCc2ccc(F)cc2)c(OC)c1,-9.9*,.,.,.,.,.
COc1cccc(CN(C)CC2CCCN(CCc3ccccc3C)C2)c1 (centres undefined),i,-6.5*,i,i,i,-8
COc1cccc(CC(=O)Nc2ccccc2C(=O)N2CCOCC2)c1,i,0,i,i,i,0
CCn1c(C)[n+](Cc2ccccc2)c2ccc(Cl)cc21,i,0,i,i,i,-12
Cc1ccccc1C(=O)N1CCC(C(=O)Nc2sccc2C(N)=O)CC1,i,.,.,.,.,.
Cc1sc2ncn(CC(=O)Nc3ccccc3F)c(=O)c2c1-c1ccccc1,i,1.1,i,i,i,-8
Cc1ccc(S(=O)(=O)N2CCN(C(=O)CN3C(=O)c4ccc([N+](=O)[O-])cc4C3=O)CC2)cc1C,i,.,.,.,.,.
O=C(Cc1cccc2ccccc12)NC(=S)Nc1cccc(C(=O)O)c1,i,0.46,i,i,i,-8
O=C(NCc1nc2ccccc2[nH]1)C1=C[C@@H](C2CCCCC2)C[C@@H](OCc2ccc(CO)cc2)O1,i,-0.37,i,i,9*,-5
Cc1onc(-c2ccccc2)c1CNS(=O)(=O)c1cccc(Br)c1,i,-6.4*,i,i,i,-9
CC(Sc1n[nH]c(-c2ccccc2F)n1)C(=O)Nc1ccc(S(N)(=O)=O)cc1 (centres undefined),i,.,.,.,.,.
O=C(CCS(=O)(=O)c1ccccc1)Nc1nncs1,i,-0.76,i,i,i,-2
Cc1cccc(N2C(=O)CSC23CCCCC3)c1,i,-0.29,i,i,i,-13
O=C(Nc1ccc(Cl)cn1)c1ccc2nccnc2c1,i,0.39,i,i,i,-6
CS(=O)(=O)N1CCN(c2ccccc2NC(=O)Cc2ccccc2)CC1,i,0.05,i,i,i,-11
CC1Cc2ccccc2N1C(=O)COC(=O)/C=C/c1ccc(F)cc1 (centres undefined),i,.,.,.,.,.
